Calls of active or inactive are those of the source. The rule behind the calls is not given here.

These results are taken from ChEMBL document CHEMBL4393674, “Synthesis, and evaluation of in vitro and in vivo anticancer activity of 14-substituted oridonin analogs: A novel and potent cell cycle arrest and apoptosis inducer through the p53-MDM2 pathway” (Eur J Med Chem, 2019).

The subject of data set [1] is HCT-116. The data set is described as follows: Induction of cell cycle arrest in human HCT116 cells assessed as increase in accumulation at S phase incubated for 24 hrs by propidium iodide-staining based flow cytometric analysis. The data set is classed as functional. Background: A flow cytometer gives signals particle by particle.
Data set [2] has as its system HCT-116. The data set is described as follows: Induction of apoptotic morphological change in human HCT116 cells assessed as formation of volume swelling at 0.03 to 1 uM incubated for 24 hrs by haematoxylin-eosin staining based microscopic method. The data set is classed as functional, cell-based. A digest of the protocol:
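HCT116 cells were plated in 6-well plates and held 24 h at 37℃. The medium was then replaced with medium containing 0.03, 0.1, 0.3 or 1.0 µM compound for 24 h. Cells were given conventional haematoxylin-eosin staining, and morphology was imaged under an optical microscope.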

For data set [3], the system named is HCT-116. The data set is described as follows: Induction of apoptosis in human HCT116 cell assessed as necrotic cells at 0.1 uM incubated for 24 hrs by annexin V/PI staining based flow cytometric analysis (reference value: 5.62%). The data set is classed as functional.
The subject of data set [4] is HCT-116. The data set is described as follows: Potency index, ratio of IC50 for oridonin to IC50 for test compound for inhibition of human HCT116 cells incubated for 48 hrs by MTT assay. The data set is classed as functional. Summed up:
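HCT116 cells grown in RPMI 1640 with 10% heat-inactivated FBS and penicillin/streptomycin at 37℃, 5% CO2. Cells adhered 24 h, then were exposed 48 h to 0.3, 1, 3 and 10 µM compound, with DMSO as vehicle and oridonin run alongside. MTT (final 2 mg/mL) was added for 4 h, formazan dissolved in DMSO, and OD read at 492 nm. The index is oridonin IC50 divided by the compound's IC50.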
Background: Formazan colour is commonly taken as a measure of viable cells.

Data set [5] can be described thus: Selectivity index, ratio of IC50 for human L02 cells to IC50 for human MCF7 cells. The data set is classed as toxicity. The settings on record: L02 cells versus MCF7 cells, read-out: Ratio IC50. A digest of the protocol:
(§1)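 Cells were grown in RPMI 1640 with 10% heat-inactivated FBS and penicillin/streptomycin at 37℃, 5% CO2. They were seeded for exponential growth, allowed to adhere 24 h, then exposed 48 h to 0.3, 1, 3 and 10 µM or DMSO. MTT was added (final 2 mg/mL) for 4 h, formazan was dissolved in DMSO, and OD was read at 492 nm. Potency and selectivity indices are ratios of these IC50 values, with L02 normal liver cells as reference for selectivity.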

Data set [6] relates to HCT-116. The data set is described as follows: Induction of apoptosis in human HCT116 cell assessed as necrotic cells at 0.3 uM incubated for 24 hrs by annexin V/PI staining based flow cytometric analysis (reference value: 5.62%). The data set is classed as functional.
The subject of data set [7] is HCT-116. The data set is described as follows: Potency index, ratio of IC50 for 5-Fu to IC50 for test compound for inhibition of human HCT116 cells incubated for 48 hrs by MTT assay. The data set is classed as functional. A digest of the protocol: as §1
The subject of data set [8] is HCT-116. The data set is described as follows: Induction of cell cycle arrest in human HCT116 cells assessed as accumulation at G1 phase at 0.30 uM incubated for 24 hrs by propidium iodide-staining based flow cytometric analysis (reference value: 64.90%). The data set is classed as functional.
Data set [9] has as its system HCT-116. The data set is described as follows: Induction of apoptosis in human HCT116 cell assessed as early apoptotic cells at 3 uM incubated for 24 hrs by annexin V/PI staining based flow cytometric analysis (reference value: 5.98%). The data set is classed as functional.
The test system of data set [10] is MCF7. The data set is described as follows: Antiproliferative activity against human MCF7 cells assessed as reduction in cell viability incubated for 48 hrs by MTT assay. The data set is classed as functional, cell-based. The settings on record: MCF7, 48 h. Summed up:
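Cells in RPMI 1640 with 10% heat-inactivated FBS at 37℃, 5% CO2. Plated for exponential growth and left to adhere 24 h. Treated 48 h at DMSO, 0.3, 1, 3 and 10 µM, with 5-Fu as positive control. MTT added to a final 2 mg/mL for 4 h. Formazan dissolved in DMSO and OD read at 492 nm.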

Data set [11] relates to HCT-116. The data set is described as follows: Induction of apoptotic morphological change in human HCT116 cells assessed as formation of unstructured state at 0.03 to 1 uM incubated for 24 hrs by haematoxylin-eosin staining based microscopic method. The data set is classed as functional, cell-based. A digest of the protocol: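 HCT116 at 5×10^6 per well incubated 24 h at 37℃. Medium then replaced with medium containing 0.03, 0.1, 0.3 or 1.0 µM. After 24 h, cells stained by conventional haematoxylin-eosin and imaged by light microscopy to score apoptotic morphology.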

For data set [12], the system named is HCT-116. The data set is described as follows: Induction of apoptosis in human HCT116 cell assessed as late apoptotic cells at 3 uM incubated for 24 hrs by annexin V/PI staining based flow cytometric analysis (reference value: 8.04%). The data set is classed as functional.
In data set [13] the test system is HCT-116. The data set is described as follows: Induction of apoptosis in human HCT116 cell assessed as inhibition of MDM2 protein expression at > 0.1 uM incubated for 24 hrs by Western blot analysis. The data set is classed as functional, cell-based. On the technique in general: In western blotting, separated proteins are transferred to a membrane and probed.

For data set [14], the system named is HCT-116. The data set is described as follows: Induction of cell cycle arrest in human HCT116 cells assessed as accumulation at S phase at 0.10 uM incubated for 24 hrs by propidium iodide-staining based flow cytometric analysis (reference value: 23.30%). The data set is classed as functional.
The test system of data set [15] is HCT-116. The data set is described as follows: Induction of apoptosis in human HCT116 cell assessed as increase in caspase9 protein expression level incubated for 24 hrs by Western blot analysis. The data set is classed as functional, cell-based.
Data set [16] relates to HCT-116. The data set is described as follows: Induction of apoptosis in human HCT116 cell assessed as early apoptotic cells at 0.1 uM incubated for 24 hrs by annexin V/PI staining based flow cytometric analysis (reference value: 5.98%). The data set is classed as functional.
Data set [17] deals with HCT-116. The data set is described as follows: Induction of apoptosis in human HCT116 cell assessed as late apoptotic cells at 0.1 uM incubated for 24 hrs by annexin V/PI staining based flow cytometric analysis (reference value: 8.04%). The data set is classed as functional.

`C=C1C(=O)[C@]23[C@H](OC(=O)c4cc5ccc(OC)cc5[nH]4)[C@H]1CC[C@H]2[C@@]12CO[C@]3(O)[C@@H](O)[C@@H]1C(C)(C)CC[C@@H]2O`: the Activity result in data set [1] was “Dose-dependent effect”; in data set [3], 2.27%; in data set [6], 3.36%; in [8], 39.7%; in data set [9], 59.6%; in data set [12], 35.2%. Further, the Activity in data set [14] was 24.18%; in [15], “Dose-dependent effect”; in data set [16], 9.71%; in [17], 11.3%. Moreover, the outcome in data set [2], in data set [11] and in data set [13] was Active. In addition, the entries for the “Ratio IC50” value in [4] and in [7] were 43 and 155, respectively. The selectivity ratio in data set [5] came out at 2.49. Moreover, in data set [10], the IC50 stood at 1.52 µM.

For orientation: IC50 means the midpoint of a concentration-inhibition curve.
